# Measurements published in PMC12401638 (Drug Testing and Analysis, 2025).
# Like-named read-outs stand apart in the source and are kept apart here.
# Experiments:
# [1] = biological target: CB1 (Homo sapiens, UniProt P21554); test: cell-based; type: cell-based
# [2] = biological target: T1, CB2 (Homo sapiens, UniProt P34972); test: cell-based; type: cell-based
# [3] = test system: neuropathic pain; details: mouse model for neuropathic pain; cited from earlier work
# [4] = biological target: T1, CB2; details: [35S]GTPγS, cAMP and βarr2 recruitment assay; cited from earlier work
# [5] = test system: both cannabinoid receptors; details: cited from earlier work
# [6] = Metabolite identification by human liver microsome incubation and LC-QTOF-MS; type: in vitro ADME; details: HLM incubation 37°C, 2 h
# In short: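 Pooled human liver microsomes (50 donors, 20 mg/mL stock) with NADPH (10 mM stock) in 100 mM phosphate buffer, pH 7.4, 10 mM MgCl2. Controls: buffer only, and buffer plus NADPH without microsomes. Microsomal samples run in duplicate. Incubated 2 h at 37°C, quenched with acetonitrile, centrifuged, supernatant partly dried and filtered. Analysed by LC-QTOF-MS with an ammonium formate (10 mM, pH 3) / MeOH:ACN gradient.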
# Chain of CB1 (P21554 whole entry): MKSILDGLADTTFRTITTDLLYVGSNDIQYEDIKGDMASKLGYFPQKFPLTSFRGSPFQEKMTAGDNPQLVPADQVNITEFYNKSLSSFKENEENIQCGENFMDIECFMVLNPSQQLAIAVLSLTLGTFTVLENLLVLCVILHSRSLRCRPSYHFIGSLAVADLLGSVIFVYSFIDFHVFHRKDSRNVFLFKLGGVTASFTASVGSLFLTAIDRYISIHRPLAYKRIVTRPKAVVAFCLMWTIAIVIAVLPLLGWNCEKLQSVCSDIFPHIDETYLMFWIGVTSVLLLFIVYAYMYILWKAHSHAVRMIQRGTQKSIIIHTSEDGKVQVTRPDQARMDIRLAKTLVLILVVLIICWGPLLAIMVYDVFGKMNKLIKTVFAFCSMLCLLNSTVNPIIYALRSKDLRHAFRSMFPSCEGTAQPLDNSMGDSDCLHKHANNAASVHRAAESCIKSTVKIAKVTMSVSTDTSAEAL
# Chain of CB1 (P32121 whole entry partner): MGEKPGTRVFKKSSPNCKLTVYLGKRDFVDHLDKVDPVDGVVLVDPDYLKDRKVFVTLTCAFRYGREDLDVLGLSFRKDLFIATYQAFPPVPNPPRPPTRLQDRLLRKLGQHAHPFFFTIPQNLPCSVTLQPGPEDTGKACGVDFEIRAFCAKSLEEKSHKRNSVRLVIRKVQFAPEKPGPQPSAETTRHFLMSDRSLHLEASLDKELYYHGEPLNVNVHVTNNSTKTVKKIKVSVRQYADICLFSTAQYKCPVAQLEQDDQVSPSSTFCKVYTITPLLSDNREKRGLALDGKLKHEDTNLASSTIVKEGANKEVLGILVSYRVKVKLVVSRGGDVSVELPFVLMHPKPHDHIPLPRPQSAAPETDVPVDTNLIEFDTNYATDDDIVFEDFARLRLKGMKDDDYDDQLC
# T1 sequence (P34972 whole entry): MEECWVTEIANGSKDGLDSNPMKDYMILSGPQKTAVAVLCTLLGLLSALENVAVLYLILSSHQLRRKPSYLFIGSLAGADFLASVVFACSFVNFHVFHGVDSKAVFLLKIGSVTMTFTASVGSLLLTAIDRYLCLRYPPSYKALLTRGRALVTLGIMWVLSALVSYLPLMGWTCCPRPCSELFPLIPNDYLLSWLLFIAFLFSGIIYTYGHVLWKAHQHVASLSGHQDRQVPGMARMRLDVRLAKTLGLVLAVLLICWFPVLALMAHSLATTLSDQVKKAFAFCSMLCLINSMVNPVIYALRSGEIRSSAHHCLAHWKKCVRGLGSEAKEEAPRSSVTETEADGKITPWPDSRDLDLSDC
# T1 sequence (P32121 whole entry partner): as the sequence (P32121 whole entry partner) above
compound,measurement,setting,value
"Cc1c(Br)cn(Cc2ccc(F)cc2)c(=O)c1NC(=O)C1CCCCCC1 [C2, N‐(5‐bromo‐1‐(4‐fluorobenzyl)‐4‐methyl‐2‐oxo‐1,2‐dihydropyridin‐3‐yl)cycloheptanecarboxamide]",CB1 activity compared with CH-FUBBMPDORA,[1],more active than CH‐FUBBMPDORA
same,CB2 receptor activation potential compared with CH-FUBBMPDORA,[2],almost identical and equally weak
same,antinociceptive activity,[3],displayed antinociceptive activity
same,activation potential at CB2,[4],(very) limited activation potential
CCCCCn1cc(C(=O)c2cccc3ccccc23)c2ccccc21 [JWH‐018],"E max (%) (95% CI), CB1, relative to CP55,940 (100%)",[1],378 (348–409) %
same,EC50,"[1]; read-out: EC 50 (nM) (95% CI), CB1",14.3 nM
same,"E max (%) (95% CI), CB2, relative to CP55,940 (100%)",[2],63.2 (55.8–70.9) %
same,EC50,"[2]; read-out: EC 50 (nM) (95% CI), CB2",4.36 nM
"Cc1c(Br)cn(Cc2ccc(F)cc2)c(=O)c1C(=O)NC1CCCCCC1 [B2, 5‐bromo‐N‐cycloheptyl‐1‐(4‐fluorobenzyl)‐4‐methyl‐2‐oxo‐1,2‐dihydropyridine‐3‐carboxamide]",activity and affinity at both cannabinoid receptors,[5],nanomolar activity and affinity
"Cc1c(Br)cn(Cc2ccc(F)cc2)c(=O)c1NC(=O)C1CCCCC1 [CH‐FUBBMPDORA, N‐[5‐bromo‐1‐(4‐fluorobenzyl)‐4‐methyl‐2‐oxo‐1,2‐dihydropyridin‐3‐yl)cyclohexanecarboxamide]",EC50,[1],3780 nM
same,EC50,[2],4270 nM
same,number of metabolites identified,[6],Four
same,Area (LC-QTOF-MS peak area),[6]; with NADPH,5.68e + 05
